How the values were obtained:
[1] = Phase 1 pharmacokinetics of ilorasertib in plasma; format: in vivo, human; details: for AUC(0-inf) / AUC(0-t) / half-life: human, plasma, po; for half-life: 480 mg, t1/2, arm B, oral twice weekly
Summary of the method: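 Arm A patients took oral test compound once weekly, in the morning, on days 1, 8 and 15 of 28-day cycles, at 10–690 mg. Plasma was sampled intensively up to 72 h after dosing on days 1 and 15. Noncompartmental analysis gave Cmax, Tmax, t½, AUCt and AUC∞, plus dose-normalized values. Results are summarized by dose level as mean ± SD, with individual values where N=1.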

[2] = tested on: patients with hematologic malignancies; assay: Phase 1 safety and tolerability; format: in vivo
Summary of the method: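 Four arms each ran 28-day cycles: oral once weekly (A), oral twice weekly (B), oral once weekly with IV/SC azacitidine on days 1–7 (C), and IV once weekly (D). Dose escalation followed a modified continual reassessment method, with MTD defined as a 30% DLT rate by logistic regression. Toxicity was graded continuously by CTCAE v4.0, with labs, ECG, MUGA/echocardiogram and vital signs monitored.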

[3] = tested on: placental growth factor (PlGF); assay: Placental growth factor concentration, biomarker of VEGF receptor inhibition; format: in vivo, human; details: arm A
Summary of the method: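 Arm A patients received oral test compound once weekly on days 1, 8 and 15 of 28-day cycles, at 10–690 mg. At designated time points after the first dose, blood for PlGF measurement was collected together with pharmacokinetic samples. The change from baseline in PlGF was assessed against dose.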

[4] = tested on: patients with advanced hematologic malignancies; assay: Clinical response; format: in vivo, human
Summary of the method: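 Patients received the test compound in one of four arms, each on a 28-day cycle. Arm A took it orally once weekly on days 1, 8 and 15, and arm B orally on days 1, 2, 8, 9, 15 and 16. Arm C added IV or SC azacitidine on days 1–7 to the once-weekly oral schedule. Arm D received it IV on days 1, 8 and 15. Response used revised International Working Group criteria, or NCCN guidelines for CML.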

Nc1ncc(-c2cnn(CCO)c2)c2scc(-c3ccc(NC(=O)Nc4cccc(F)c4)cc3)c12 [Ilorasertib]
AUC(0-inf) ([1]; 340 mg): 6010 ± 710 ng·h/mL | AUC(0-inf) ([1]; 440 mg): 14100 ± 7940 ng·h/mL | AUC(0-t) ([1]; 440 mg): 13500 ± 7520 ng·h/mL | half-life ([1]; day 1, N=7): 14.9 ± 3.2 h | half-life ([1]; day 15, N=7): 15.3 ± 5.1 h | AUC(0-inf) ([1]; 540 mg): 6010 ± 1230 ng·h/mL | AUC(0-t) ([1]; 540 mg, AUC0–24, arm A, oral once weekly, first dose, N=3, mean ± SD): 5800 ± 1080 ng·h/mL | AUC(0-inf) ([1]; 640 mg): 20300 ± 15000 ng·h/mL | AUC(0-t) ([1]; 640 mg, AUC0–24, arm A, oral once weekly, first dose, N=6, mean ± SD): 19700 ± 14800 ng·h/mL | AUC(0-inf) ([1]; 690 mg): 8460 ng·h/mL | renal excretion of ilorasertib as the parent drug ([1]; in vivo): negligible | dose proportionality of Cmax and AUC∞ ([1]; oral, 80- to 690-mg dose range): generally dose proportional | patients reporting grade 3 or 4 adverse events ([2]; 42 of 52 patients): 80.8% | patients reporting at least 1 treatment-emergent adverse event ([2]; 51 of 52 patients): 98.1% | grade 3/4 adverse event: anemia ([2]; 52 patients, all arms): 13.5% | grade 3/4 adverse event: hypertension ([2]; 52 patients, all arms): 28.8% | grade 3/4 adverse event: hypokalemia ([2]; 52 patients, all arms): 15.4% | grade 3/4 adverse event: hypophosphatemia ([2]; 52 patients, all arms): 11.5% | grade 3 or 4 adverse events related to ilorasertib: hypertension ([2]; 52 patients, all arms): 17.3% | grade 3 or 4 adverse events related to ilorasertib: pancreatitis ([2]; 52 patients, all arms): 3.8% | grade 3 or 4 adverse events related to ilorasertib: proteinuria ([2]; 52 patients, all arms): 3.8% | Treatment-emergent adverse events, any grade: Anemia ([2]; all arms, N=52): 7 (13.5) n (%) | Treatment-emergent adverse events, any grade: Any event ([2]; all arms, N=52): 51 (98.1) n (%) | Treatment-emergent adverse events, any grade: Arthralgia ([2]; all arms, N=52): 8 (15.4) n (%) | Treatment-emergent adverse events, any grade: Bone pain ([2]; all arms, N=52): 8 (15.4) n (%) | Treatment-emergent adverse events, any grade: Decreased appetite ([2]; all arms, N=52): 8 (15.4 n (%) | Treatment-emergent adverse events, any grade: Diarrhea ([2]; all arms, N=52): 23 (44.2) n (%) | Treatment-emergent adverse events, any grade: Epistaxis ([2]; all arms, N=52): 7 (13.5) n (%) | Treatment-emergent adverse events, any grade: Fatigue ([2]; all arms, N=52): 11 (21.2) n (%) | Treatment-emergent adverse events, any grade: Headache ([2]; all arms, N=52): 8 (15.4) n (%) | Treatment-emergent adverse events, any grade: Hypertension ([2]; all arms, N=52): 17 (32.7) n (%) | Treatment-emergent adverse events, any grade: Hypokalemia ([2]; all arms, N=52): 18 (34.6) n (%) | Treatment-emergent adverse events, any grade: Hypomagnesemia ([2]; all arms, N=52): 10 (19.2) n (%) | Treatment-emergent adverse events, any grade: Hypophosphatemia ([2]; all arms, N=52): 9 (17.3) n (%) | Treatment-emergent adverse events, any grade: Nausea ([2]; all arms, N=52): 23 (44.2) n (%) | Treatment-emergent adverse events, any grade: Peripheral edema ([2]; all arms, N=52): 11 (21.2) n (%) | Treatment-emergent adverse events, any grade: Proteinuria ([2]; all arms, N=52): 19 (36.5) n (%) | Treatment-emergent adverse events, any grade: Pyrexia ([2]; all arms, N=52): 8 (15.4) n (%) | Treatment-emergent adverse events, any grade: Vomiting ([2]; all arms, N=52): 10 (19.2) n (%) | Treatment-emergent adverse events, grade 3/4: Acute renal failure ([2]; all arms, N=52): 3 (5.8) n (%) | Treatment-emergent adverse events, grade 3/4: Anemia ([2]; all arms, N=52): 7 (13.5) n (%) | Treatment-emergent adverse events, grade 3/4: Any grade 3/4 event ([2]; all arms, N=52): 42 (80.8) n (%) | Treatment-emergent adverse events, grade 3/4: Bacteremia ([2]; all arms, N=52): 3 (5.8) n (%) | Treatment-emergent adverse events, grade 3/4: Febrile neutropenia ([2]; all arms, N=52): 4 (7.7) n (%) | Treatment-emergent adverse events, grade 3/4: Fungal pneumonia ([2]; all arms, N=52): 4 (7.7) n (%) | Treatment-emergent adverse events, grade 3/4: Hypertension ([2]; all arms, N=52): 15 (28.8) n (%) | Treatment-emergent adverse events, grade 3/4: Hypokalemia ([2]; all arms, N=52): 8 (15.4) n (%) | Treatment-emergent adverse events, grade 3/4: Hypophosphatemia ([2]; all arms, N=52): 6 (11.5) n (%) | Treatment-emergent adverse events, grade 3/4: Hypotension ([2]; all arms, N=52): 3 (5.8) n (%) | Treatment-emergent adverse events, grade 3/4: Pneumonia ([2]; all arms, N=52): 4 (7.7) n (%) | Treatment-emergent adverse events, grade 3/4: Proteinuria ([2]; all arms, N=52): 4 (7.7) n (%) | Treatment-emergent adverse events, grade 3/4: Sepsis ([2]; all arms, N=52): 3 (5.8) n (%) | DLTs ([2]; arm A, PO once weekly monotherapy, 640 mg, 6 patients): Grade 3 pancreatitis ^a | recommended phase 2 dose (RPTD) ([2]; arm A, oral monotherapy once weekly): 540 mg | DLTs ([2]; arm B, 320 or 480 mg twice weekly): No DLTs | recommended phase 2 dose (RPTD) ([2]; arm B, oral monotherapy twice weekly): 480 mg | DLTs ([2]; arm D, IV once weekly, 32 mg): No DLTs | increase in PlGF ([3]; after the first dose, dose range 10 to 690 mg): ≥ 2 fold | relationship between dose and the magnitude of change in PlGF [3]: no apparent relationship | patients with a best response of stable disease ([4]; 52 patients): Twelve | patients with an objective response ([4]; AML patients, among 52 patients): 3 | patients with CR with incomplete blood count recovery (CRi) ([4]; AML, arm A, 640 mg, end of cycle 1): 1 | patients with complete response (CR) ([4]; AML, arm A, 690 mg, end of cycle 8): 1 | patients with partial response ([4]; AML, arm B, 480 mg, end of cycle 2): 1
